PMI act satM6P = PMI (human) activation, high substrate; P34949; coupled PMI enzyme assay, resazurin fluorescence, 20 min; hits give high values; 1 = untreated enzyme, 0 = substrate-free blank; activation factor at 20 µM; hit rate 0.34% among 190,000;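 active = activation factor of 2 or more at 20 µM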
Target sequence (P34949 whole entry, looked up): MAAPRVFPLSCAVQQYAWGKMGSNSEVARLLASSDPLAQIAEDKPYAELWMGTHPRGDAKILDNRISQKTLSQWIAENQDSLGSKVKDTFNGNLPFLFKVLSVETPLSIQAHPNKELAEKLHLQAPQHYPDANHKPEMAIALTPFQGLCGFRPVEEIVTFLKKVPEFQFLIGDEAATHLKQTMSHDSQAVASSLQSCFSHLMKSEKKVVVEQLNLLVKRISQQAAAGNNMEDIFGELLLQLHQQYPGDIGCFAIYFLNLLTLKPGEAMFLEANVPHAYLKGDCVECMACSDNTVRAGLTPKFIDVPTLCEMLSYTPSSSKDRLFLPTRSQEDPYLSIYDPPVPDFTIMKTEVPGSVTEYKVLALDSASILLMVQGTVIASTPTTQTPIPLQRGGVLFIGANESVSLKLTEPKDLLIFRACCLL
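Test system – human PMI in coupled enzyme assay · Timing – 20 min incubation at room temperature · Detection – Diaphorase-driven resazurin-to-resorufin fluorescence, excitation 544, emission 590 nm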
TNAP inh hi DEA = blocks human TNAP under high phosphate acceptor concentration; P05186; purified TNAP, CDP-star luminescence, 1 M DEA; inhibition, % at 20 µM; hit rate 0.03% among 200,000; AID 1135;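 active = over 50% inhibition of tissue-nonspecific alkaline phosphatase at 20 µM in the single-dose screen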;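 note: plate controls were DMSO wells for no effect and EDTA-quenched wells as full inhibition for full effect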
TNAP inh no acc = TNAP (human) inhibition, acceptor-free conditions; purified TNAP, CDP-star luminescence, 30 min; hit rate 0.26% among 200,000; inhibition, % at 20 µM; AID 1012; P05186;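 active = tissue-nonspecific alkaline phosphatase inhibition above about 50% at 20 µM in the single-dose screen, limit read from the data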;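 note: 0% = DMSO negative control and 100% = EDTA positive control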
TNAP act hi DEA = activators of human TNAP at high phosphate acceptor concentration | activation factor at 20 µM | 200,000 tested, under 10 active | P05186 | purified TNAP, CDP-star luminescence, 1 M DEA, 30 min; hits give high values; 0 = EDTA background, 1 = DMSO-only activity;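 active = activation factor at least 2 at 20 µM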
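Test system – human TNAP · Doses – 20 µM single point · Incubation – 30 min, room temperature · Signal – luminescent substrate turnover signal · Read-out basis – activation factor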
PMI activator = activators of human phosphomannose isomerase; AID 1214; hit rate 0.005% among 190,000; purified human PMI, coupled resazurin fluorescence, 20 min; hits give high values; 1 = vehicle control, 0 substrate-free wells; P34949; activation factor at 20 µM;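 active = activation factor of 2 or more at 20 µM, relative to plate controls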
Starred values were filed as active, the others as inactive. The list is not random: actives were taken first. Their share in the collection is about 0.62%.

SMILES | PMI act satM6P | TNAP inh hi DEA | TNAP inh no acc | TNAP act hi DEA | PMI activator
CCc1[nH]nc2c1C(C1C=CCCC1)C(C#N)=C(N)O2 (configuration not stated) | 0.9 | -4.9 | 70.0* | 1 | 0.9
O=c1[nH]c2cc([N+](=O)[O-])c([N+](=O)[O-])cc2[nH]c1=O | 0.8 | 4.3 | -5.2 | 1 | 0.9
CC[n+]1c(/C=C/c2ccc(N(C)C)cc2)ccc2ccccc21 | 1 | 59.6* | 60.0* | 0.4 | 0.7
Nc1c(C(=O)C2CC2)sc2nc(-c3ccccc3)cc(C(F)(F)F)c12 | 2* | -0.3 | -7.1 | 1 | 1.5
COc1ccc(-c2[nH]ncc2CN2CCN(Cc3cccs3)CC2)c(F)c1 | 1.1 | -4.9 | 62.6* | 1 | 1
CC(C)(Oc1ccc(Cl)cc1)C(=O)NCc1ccc(S(N)(=O)=O)cc1 | 1 | -3.7 | -15.2 | 1 | 1
CC1CN(C(=S)SCCN2C(=O)CCC2=O)CC(C)O1 (configuration not stated) | 0.9 | -9.8 | -11.6 | 1.1 | 0.9
O=C(Cc1c[nH]c2ccccc12)Nc1ccccc1N1CCOCC1 | 0.9 | -4.2 | -1.7 | 1 | 1
COc1c(O)c(O)c2oc(-c3ccccc3)cc(=O)c2c1OC | 0.9 | 3.7 | 3.5 | 1 | 0.8
Oc1ccc(/C=N/Nc2ccccc2)cc1 | 2.5* | 0.9 | -13.0 | 1 | 1.6
Cc1cc(N(CC(=O)NC(C)C)S(C)(=O)=O)ccc1Br | 1 | -2.4 | -5.0 | 1 | 0.9
COC(=O)C(NNc1ccccc1C)(NC(=O)c1ccc(F)cc1)C(F)(F)F (configuration not stated) | 2.2* | -2.1 | -5.3 | 1 | 1.6
COCc1cc(C)nc2sc(C(=O)N3CCCC3)c(N)c12 | 1.3 | -1.7 | -10.7 | 1 | 1.1
NS(=O)(=O)c1ccc(CCNC(=O)COC(=O)CN2C(=O)C3CCCCC3C2=O)cc1 (configuration not stated) | 1.1 | -0.7 | -6.7 | 1 | 1.1
Cc1ccc(NC(=O)CC(=O)NCCN2CCOCC2)cc1 | 0.9 | -4.5 | -9.4 | 1 | 0.9
Cc1cc(C)n2cc(CSc3ncn[nH]3)nc2n1 | 1.1 | -2.7 | 5.8 | 1 | 1.1
CCOC(=O)c1c(/N=C/N(C)C)sc(/C=N/Nc2ccccc2)c1-c1ccc(Cl)cc1 | 2.1* | 2.7 | 0.6 | 1 | 1.5
CC(=O)Oc1ccc(C(=O)[C@H]2[C@H]3C(=O)N(c4ccc5ccccc5c4)C(=O)[C@H]3[C@@H]3C=CC=NN32)cc1 | 2.1* | 1.8 | 15.4 | 1 | 1.6
Cn1c(=O)c2c(-c3ccccc3F)c3c(nc2n(C)c1=O)-c1ccccc1C3O (configuration not stated) | 2.1* | 1.3 | 28.0 | 1 | 1.8
Cc1ccc2cc(CCNC(=O)c3ccc(C)c([N+](=O)[O-])c3)c(=O)[nH]c2c1 | 1.2 | 1.6 | -3.5 | 1 | 0.9
N#C/C(=C\c1ccncc1)c1nc2ccccc2c(=O)[nH]1 | 1.4 | 2.8 | 54.5* | 1 | 1.4
CCc1nnc(NC(=O)CSc2nc3cc(OC)c(OC)cc3cc2C)s1 | 1.1 | -5.9 | -5.0 | 1.1 | 0.9
CSc1cnn(Cc2ccccc2)c(=O)c1SCc1ccccc1 | 2.5* | 2.9 | 11.7 | 1 | 1.6
O=C(CC(NC(=O)c1ccccc1)c1ccccc1)Nc1cccc2ccccc12 (configuration not stated) | 1 | -6.8 | -40.9 | 1.1 | 1
CCn1c(SCC(=O)c2ccc3c(c2)Cc2ccccc2-3)nnc1-c1ccc(N)cc1 | 1.1 | -4.7 | 6.4 | 1 | 1.1
SMILES | PMI act satM6P | TNAP inh hi DEA | TNAP inh no acc | TNAP act hi DEA | PMI activator
COc1ccc(C2NC(=O)N(C)C3=C2C(=O)CC(C)(C)C3)cc1OC (configuration not stated) | 1 | -1.8 | 11.6 | 1 | 1
COc1ccc(C2CC(=O)n3nc(C45CC6CC(CC(C6)C4)C5)nc3S2)cc1OC (configuration not stated) | 0.9 | 1.0 | 88.4* | 1 | 0.8
Cn1cccc1-c1cc(C(=O)O)[nH]n1 | 1 | 1.9 | 69.6* | 1 | 1.1
O=C1c2ccccc2C(=O)N1CCCc1nc2ccccc2c(=O)n1CCCn1ccnc1 | 0.9 | 17.3 | 52.9* | 0.8 | 1.1
Cc1cc2oc(=O)cc(CN3CCN(Cc4ccccc4)CC3)c2cc1Cl | 0.9 | -2.6 | 0.5 | 1 | 0.8
Cc1ccc(C(=O)C2CCOC(C)(C)C2)cc1 (configuration not stated) | 0.9 | -6.5 | -8.7 | 1.1 | 0.9
CCCCCC1(C)NC(=S)N(c2ccccc2)N1 (configuration not stated) | 3.1* | 4.9 | 4.4 | 1 | 2*
CSc1n[nH]c2nc3c(c(=O)n12)C1(CCCC1)Cc1ccccc1-3 | 2.2* | -6.6 | -5.1 | 1.1 | 1.6
c1ccc(N2CCN(Cc3ccnc4ccccc34)CC2)cc1 | 2* | -3.6 | -13.4 | 1 | 1.5
Cc1cccc(/C=N/n2c(-c3ccccn3)n[nH]c2=S)c1 | 1 | -1.6 | 53.5* | 1 | 0.9
CC(=O)c1sc(N/N=C2\CC3CC2C(C)C3(C)C)nc1C (configuration not stated) | 1.1 | -3.2 | -3.6 | 1 | 1.1
O=C(CNS(=O)(=O)c1ccccc1)NNC(=O)C(Cl)Cl | 1 | -5.7 | 91.6* | 1.1 | 1.1
CCOc1ccc(-c2cc(N3C(=O)Nc4ccccc4N3O)n[nH]2)cc1 | 1 | -5.1 | 52.1* | 1.1 | 1
CCOC(=O)C(=O)Nc1ccccc1C(N)=O | 1 | -4.3 | -31.1 | 1 | 1
Cc1nn(C)c(Cl)c1C(N)=O | 1 | -5.3 | -5.2 | 1.1 | 1
O=C(O)CC1NC(=O)N(C2CCCCC2)C1=O (configuration not stated) | 1.1 | -2.8 | -10.5 | 1 | 1.2
Cc1ccc(-c2nc(Nc3ccccc3)n[nH]2)cc1 | 0.9 | 0.4 | 50.5* | 1 | 0.9
CCCCNC(=O)COC(=O)c1ccc(F)cc1Cl | 1.2 | -9.5 | -13.1 | 1.1 | 1.2
COc1ccc(CCNC(=O)c2ccc(Cl)c(S(=O)(=O)N(C)c3ccccc3)c2)cc1 | 1 | 3.2 | 2.2 | 1 | 0.8
COC(=O)C(NNc1ccc(F)cc1)(NC(=O)c1ccccc1)C(F)(F)F (configuration not stated) | 2.9* | -6.8 | -10.5 | 1.1 | 1.7
CNC(=O)NC(=O)COC(=O)c1ccccc1OCc1ccccc1 | 1 | -4.7 | -10.1 | 1 | 1.1
CCOc1cccc(/C=N/NC(=S)Nc2ccccc2[N+](=O)[O-])c1O | 1.2 | 13.9 | -99.0 | 0.9 | 1.1
Nc1nc(CSc2n[nH]c(-c3ccccc3)n2)nc(Nc2ccccc2)n1 | 0.8 | 3.1 | 89.9* | 1 | 0.8
O=C1CC(C(=O)Nc2cc(Cl)ccc2Cl)n2ncnc2N1 (configuration not stated) | 1.1 | -5.1 | -18.2 | 1.1 | 1.1
CCOc1ccc(NC(=O)CN2CCN(CC(=O)c3ccc(OC)c(OC)c3)CC2)cc1 | 1.9 | -4.5 | -0.1 | 1 | 1.4
COc1cc(/C=C/c2sc3ccccc3[n+]2CCCS(=O)(=O)[O-])ccc1O | 0.6 | 56.9* | 55.3* | 0.4 | 0.9
CCCCc1nc(SCC(=O)Nc2ncccn2)n[nH]1 | 0.9 | 0.6 | 58.4* | 1 | 1
Nc1c(C(=O)c2ccco2)oc2ccccc12 | 1.1 | 2.3 | -4.9 | 1 | 1
CCOC(=O)c1cc(-c2ccc(C)o2)n[nH]1 | 0.9 | 0.4 | 68.5* | 1 | 0.9

Screens from PubChem BioAssay.
